pIC50: −log10 of the molar value.
Test system: CCRF-CEM
Test: In vitro growth inhibitory activity against CCRF-CEM (human lymphoblastic leukemic) cells.
Assay type: functional
Settings: read-out: ID50 (the source's name)
Outline: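 Human lymphoblastic leukemia CCRF-CEM cultures exposed to drug for 48 h. The value is the concentration inhibiting culture growth by 50% relative to untreated controls.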

Structure (SMILES) | pIC50
COc1cccc2c1C(=O)c1c(O)c3c(c(O)c1C2=O)C=C(C(C)=O)C[C@@H]3O | 5.00
CCCCC(=O)OCC(=O)[C@@H]1Cc2c(O)c3c(c(O)c2[C@@H](OC2CC(NC(=O)C(F)(F)F)C(O)C(C)O2)C1)C(=O)c1c(OC)cccc1C3=O (stereo partly drawn) | 5.33
COc1cccc2c1C(=O)c1c(O)c3c(c(O)c1C2=O)C=C(C(C)=O)CC3 | < 5.00
CCCCC(=O)OCC(=O)[C@]1(O)Cc2c(O)c3c(c(O)c2[C@@H](OC2CC(NC(=O)C(F)(F)F)C(O)C(C)O2)C1)C(=O)c1c(OC)cccc1C3=O (stereo partly drawn) | 6.64
COc1cccc2c1C(=O)c1c(O)c3c(c(O)c1C2=O)C[C@@H](C(C)=O)CC3 | < 5.00
COc1ccc(C(OCC(=O)C2=Cc3c(O)c4c(c(O)c3[C@@H](OC3CC(NC(=O)C(F)(F)F)C(O)C(C)O3)C2)C(=O)c2c(OC)cccc2C4=O)(c2ccccc2)c2ccccc2)cc1 (stereo partly drawn) | < 5.30
COc1cccc2c1C(=O)c1c(O)c3c(c(O)c1C2=O)C=C(C(=O)CO)C[C@@H]3OC1CC(N)C(O)C(C)O1 (stereo partly drawn) | 5.64
COc1ccc(C(OCC(=O)C2=Cc3c(O)c4c(c(O)c3[C@@H](OC3CC(N)C(O)C(C)O3)C2)C(=O)c2c(OC)cccc2C4=O)(c2ccccc2)c2ccccc2)cc1 (stereo partly drawn) | < 5.30
CCCCC(=O)OCC(=O)C1=Cc2c(O)c3c(c(O)c2[C@@H](OC2CC(NC(=O)C(F)(F)F)C(O)C(C)O2)C1)C(=O)c1c(OC)cccc1C3=O (stereo partly drawn) | 5.57
COc1cccc2c1C(=O)c1c(O)c3c(c(O)c1C2=O)CC(C(C)=O)C[C@@H]3OC1CC(NC(=O)C(F)(F)F)C(O)C(C)O1 (stereo partly drawn) | 5.40
COc1cccc2c1C(=O)c1c(O)c3c(c(O)c1C2=O)C=C(C(C)=O)C[C@@H]3OC1CC(NC(=O)C(F)(F)F)C(O)C(C)O1 (stereo partly drawn) | 5.59
COc1cccc2c1C(=O)c1c(O)c3c(c(O)c1C2=O)C[C@@](O)(C(C)=O)C[C@@H]3O[C@H]1C[C@H](N)[C@H](O)[C@H](C)O1 [DAUNORUBICIN] | 7.40
COc1cccc2c1C(=O)c1c(O)c3c(c(O)c1C2=O)C[C@@](O)(C(=O)CO)C[C@@H]3O[C@H]1C[C@H](N)[C@H](O)[C@H](C)O1 [DOXORUBICIN] | 7.18

Reference: ChEMBL document CHEMBL1122048, “Adriamycin analogues. Preparation of 9,10-anhydrodaunorubicin, 9,10-anhydroadriamycin, and some related compounds” (1982)
